Reference: ChEMBL document CHEMBL1127381, “Synthesis and 5-lipoxygenase inhibitory activities of some novel 2-substituted 5-benzofuran hydroxamic acids” (J Med Chem, 1994)

Columns and labels:
[1] = target: T1, Polyunsaturated fatty acid 5-lipoxygenase (Mus musculus) (UniProt P48999); experiment: In vivo inhibition of 5-lipoxygenase (LTC4) in the mouse zymosan peritonitis assay at an oral dose of 30 mg/Kg; assay type: functional, organism-based
T1 sequence (whole entry): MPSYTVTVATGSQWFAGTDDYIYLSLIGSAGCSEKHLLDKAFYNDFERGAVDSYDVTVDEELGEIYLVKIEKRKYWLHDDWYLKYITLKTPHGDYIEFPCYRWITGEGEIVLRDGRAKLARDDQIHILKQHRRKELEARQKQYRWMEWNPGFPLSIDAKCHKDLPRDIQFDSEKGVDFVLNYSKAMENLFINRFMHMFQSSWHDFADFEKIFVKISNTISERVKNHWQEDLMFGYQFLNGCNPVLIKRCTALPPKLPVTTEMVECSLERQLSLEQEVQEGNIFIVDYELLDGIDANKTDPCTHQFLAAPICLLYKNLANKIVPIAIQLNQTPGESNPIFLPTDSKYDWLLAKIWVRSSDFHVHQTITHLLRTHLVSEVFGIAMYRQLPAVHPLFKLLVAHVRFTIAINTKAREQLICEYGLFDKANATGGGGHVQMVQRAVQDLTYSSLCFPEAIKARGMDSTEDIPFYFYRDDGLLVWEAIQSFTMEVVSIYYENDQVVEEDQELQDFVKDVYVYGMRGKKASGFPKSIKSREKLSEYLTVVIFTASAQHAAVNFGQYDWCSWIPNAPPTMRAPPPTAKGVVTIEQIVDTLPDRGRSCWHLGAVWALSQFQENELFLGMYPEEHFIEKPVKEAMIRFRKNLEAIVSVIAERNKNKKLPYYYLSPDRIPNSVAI
Summary of the method: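 Male CD-1 mice (18–25 g) given compound orally in PEG 200. Zymosan-A (3 mg in 0.9% saline) injected ip 1 h later. Mice killed 15 min after zymosan; peritoneum lavaged with 10 μM indomethacin. Fluid extracted in cold 95% ethanol and dried. LTC4 measured by [3H]RIA on 1:20 dilution. Values are mean percent inhibition per animal ± SEM.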

[2] = target: T2, Polyunsaturated fatty acid 5-lipoxygenase (Rattus norvegicus, UniProt P12527); experiment: In vitro inhibition of 5-lipoxygenase (5-HETE) derived from the 9000xg supernatant of RBL broken cell assay; assay type: cell-based
T2 sequence (P12527 whole entry): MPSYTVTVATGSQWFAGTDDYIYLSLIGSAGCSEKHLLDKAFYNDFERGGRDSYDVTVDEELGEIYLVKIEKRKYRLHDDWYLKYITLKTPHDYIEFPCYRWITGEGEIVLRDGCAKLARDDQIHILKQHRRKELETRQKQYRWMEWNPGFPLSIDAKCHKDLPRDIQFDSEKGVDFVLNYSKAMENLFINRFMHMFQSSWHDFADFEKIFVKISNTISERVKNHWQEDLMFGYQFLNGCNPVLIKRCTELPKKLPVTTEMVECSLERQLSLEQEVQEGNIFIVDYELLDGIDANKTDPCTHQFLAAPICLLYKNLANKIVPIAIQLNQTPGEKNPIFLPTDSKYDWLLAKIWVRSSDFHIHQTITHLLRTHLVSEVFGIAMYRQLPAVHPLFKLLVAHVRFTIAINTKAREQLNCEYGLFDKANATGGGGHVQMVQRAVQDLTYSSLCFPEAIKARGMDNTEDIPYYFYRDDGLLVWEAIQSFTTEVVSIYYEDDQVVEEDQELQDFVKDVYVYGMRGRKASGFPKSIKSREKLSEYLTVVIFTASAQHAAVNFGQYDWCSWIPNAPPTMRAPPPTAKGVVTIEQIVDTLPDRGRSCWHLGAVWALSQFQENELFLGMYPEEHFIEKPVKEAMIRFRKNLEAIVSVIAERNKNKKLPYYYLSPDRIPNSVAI
Summary of the method: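 RBL-1 cells grown in suspension, washed, suspended at 5 × 10^7 cells/mL in NaHPO4/CaCl2 buffer, homogenized at 0 °C, spun 9000g for 50 min. Supernatant preincubated with compound 5 min at 37 °C, then [14C]arachidonic acid added and incubated 20 min at 37 °C. Reaction stopped with 2 N formic acid. 5-HETE formation measured radiometrically.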

| Compound | inhibition [1] | IC50 [2] | ED50 [1] |
| --- | --- | --- | --- |
| COc1ccc2cc(-c3cc4cc(C(C)N(O)C(C)=O)ccc4o3)ccc2c1 (configuration not stated) | 25.6% | 120 nM |  |
| COc1cccc(OC)c1C(=O)N(O)C(C)c1ccc2oc(-c3ccccc3)cc2c1 (configuration not stated) |  | 3000 nM |  |
| CC(=O)N(O)C(C)c1ccc(OCCc2ccccc2)cc1 (configuration not stated) |  | 410 nM |  |
| CC(c1ccc2oc(-c3ccccc3)cc2c1)N(O)C(N)=O (configuration not stated) |  | 410 nM | 10.3 mg/kg |
| CC(=O)N(O)C(C)c1ccc2oc(-c3ccccc3)cc2c1 (configuration not stated) |  | 490 nM | 22.1 mg/kg |
| CC(c1ccc2oc(-c3ccccc3)cc2c1)N(O)C(=O)c1ccccc1 (configuration not stated) | 46.2% |  |  |
| CC(c1cc2ccccc2s1)N(O)C(N)=O (configuration not stated) |  |  | 2.71 mg/kg |
| CC(c1ccc2oc(-c3ccccc3)cc2c1)N(O)C(=O)CO (configuration not stated) |  | 700 nM | 27.5 mg/kg |
| COc1cc(-c2cc3cc(C(C)N(O)C(C)=O)ccc3o2)cc(OC)c1OC (configuration not stated) | 42.1% | 310 nM |  |
| COc1ccc(C(=O)N(O)C(C)c2ccc3oc(-c4ccccc4)cc3c2)cc1OC (configuration not stated) |  | 200 nM |  |
| COc1cc(-c2cc3cc(C(C)N(O)C(N)=O)ccc3o2)cc(OC)c1OC (configuration not stated) |  | 50 nM | 17.5 mg/kg |
| CC(c1ccc2oc(-c3ccccc3)cc2c1)N(O)C(=O)c1ccco1 (configuration not stated) | 32.9% | 40 nM |  |
| CC(c1ccc2oc(-c3ccccc3)cc2c1)N(O)C(=O)c1cccs1 (configuration not stated) | 29.1% | 250 nM |  |

Now from value to molecule:

| inhibition [1] | IC50 [2] | ED50 [1] | Compound |
| --- | --- | --- | --- |
| 18.9% | 160 nM |  | CC(=O)OCC(=O)N(O)C(C)c1ccc2oc(-c3ccccc3)cc2c1 (configuration not stated) |
|  | 160 nM | 18.6 mg/kg | COCC(=O)N(O)C(C)c1ccc2oc(-c3ccccc3)cc2c1 (configuration not stated) |
| 42.1% | 40 nM |  | COC(=O)CCCC(=O)N(O)C(C)c1ccc2oc(-c3cc(OC)c(OC)c(OC)c3)cc2c1 (configuration not stated) |
| 19.5% | 410 nM |  | CCCCCCCCCCc1cc2cc(C(C)N(O)C(C)=O)ccc2o1 (configuration not stated) |
| 28.6% | 50 nM |  | CCCCc1cc2cc(C(C)N(O)C(=O)CCCC(=O)OC)ccc2o1 (configuration not stated) |
| 41.4% | 50 nM |  | CCCCc1cc2cc(C(C)N(O)C(C)=O)ccc2o1 (configuration not stated) |
|  | 60 nM |  | COC(=O)CCCC(=O)N(O)C(C)c1ccc2oc(-c3ccccc3)cc2c1 (configuration not stated) |
| 37.3% | 150 nM |  | CCCCCCCCCCc1cc2cc(C(C)N(O)C(=O)CCCC(=O)OC)ccc2o1 (configuration not stated) |
|  | 50 nM |  | CCOC(=O)CCC(=O)N(O)C(C)c1ccc2oc(-c3ccccc3)cc2c1 (configuration not stated) |
